Experimental data from ChEMBL document CHEMBL5696444 (Nat Commun, 2017).
Calls of active or inactive are those of the source. The calls are words filed in the database; no cut-off is given here.

What was measured:
HCT-116 [1] = test: Induction of apoptosis in human HCT-116 cells assessed as necrosis cells at 5 uM incubated for > 6 hrs by annexin V/PI staining based analysis (Rvb=0.55%); assay type: functional
HCT-116 [2] = test: Induction of apoptosis in human HCT-116 cells assessed as late apoptosis at 1 uM incubated for > 6 hrs by annexin V/PI staining based analysis (Rvb=6.12%); assay type: functional
[3] = target: Dual specificity mitogen-activated protein kinase kinase 1 (Homo sapiens) (UniProt Q02750); test: Inhibition of MAP2K1 (unknown origin) at 1000 nM in the presence of ATP by Kinome scan method relative to control
[4] = target: Serine/threonine-protein kinase Chk2 (Homo sapiens) (UniProt O96017); test: Inhibition of CHEK2 (unknown origin) at 1000 nM in the presence of ATP by Kinome scan method relative to control
[5] = target: Mitogen-activated protein kinase 8 (Homo sapiens) (UniProt P45983); test: Inhibition of MAPK8 (unknown origin) at 100 nM in the presence of ATP by Kinome scan method relative to control
[6] = target: Mast/stem cell growth factor receptor Kit (Homo sapiens) (UniProt P10721); test: Inhibition of KIT (unknown origin) at 1000 nM in the presence of ATP by Kinome scan method relative to control
[7] = target: Ephrin type-A receptor 1 (Homo sapiens) (UniProt P21709); test: Inhibition of EPHA1 (unknown origin) at 100 nM in the presence of ATP by Kinome scan method relative to control
[8] = target: Dual specificity protein kinase CLK1 (Homo sapiens) (UniProt P49759); test: Inhibition of CLK (unknown origin) in human HCT-116 cells assessed as decrease in SRSF4 phosphorylation level at 0.5 to 1.0 uM incubated for 6 hrs by immunoblot analysis; assay type: cell-based; conditions: dose 0.5-1 µM
[9] = target: Mast/stem cell growth factor receptor Kit (Homo sapiens) (UniProt P10721); test: Inhibition of KIT (unknown origin) at 100 nM in the presence of ATP by Kinome scan method relative to control
[10] = target: Angiopoietin-1 receptor (Homo sapiens) (UniProt Q02763); test: Inhibition of TEK (unknown origin) at 1000 nM in the presence of ATP by Kinome scan method relative to control
HCT-116 [11] = test: Induction of apoptosis in human HCT-116 cells assessed as early apoptosis at 5 uM incubated for > 6 hrs by annexin V/PI staining based analysis (Rvb=3.29%); assay type: functional
[12] = target: Mitogen-activated protein kinase 14 (Homo sapiens) (UniProt Q16539); test: Inhibition of MAPK14 (unknown origin) at 1000 nM in the presence of ATP by Kinome scan method relative to control
[13] = target: Ephrin type-A receptor 5 (Homo sapiens) (UniProt P54756); test: Inhibition of EPHA5 (unknown origin) at 1000 nM in the presence of ATP by Kinome scan method relative to control
HCT-116 [14] = test: Cytotoxicity against human HCT-116 cells assessed as inhibition of cell viability incubated for > 24 hrs; assay type: functional
HCT-116 [15] = test: Induction of apoptosis in human HCT-116 cells assessed as viable cells at 10 uM incubated for > 6 hrs by annexin V/PI staining based analysis (Rvb=90.04%); assay type: functional; conditions: read-out: Activity
[16] = target: Casein kinase I isoform delta (Homo sapiens) (UniProt P48730); test: Inhibition of CSNK1D (unknown origin) at 100 nM in the presence of ATP by Kinome scan method relative to control
HCT-116 [17] = test: Induction of apoptosis in human HCT-116 cells assessed as necrosis cells at 1 uM incubated for > 6 hrs by annexin V/PI staining based analysis (Rvb=0.55%); assay type: functional
[18] = target: Serine/threonine-protein kinase Nek2 (Homo sapiens) (UniProt P51955); test: Inhibition of NEK2 (unknown origin) at 1000 nM in the presence of ATP by Kinome scan method relative to control
HCT-116 [19] = test: Induction of cell cycle arrest in human HCT-116 cells assessed as S phase at 5 uM incubated for 6 hrs by flow cytometry analysis (Rvb=39.3%); assay type: functional
[20] = target: Proto-oncogene tyrosine-protein kinase receptor Ret (Homo sapiens) (UniProt P07949); test: Inhibition of RET (unknown origin) at 100 nM in the presence of ATP by Kinome scan method relative to control
[21] = target: Cyclin-dependent kinase 1/cyclin B1 (Homo sapiens) (UniProt P06493+P14635); test: Inhibition of CDK1/cyclin B (unknown origin) at 100 nM in the presence of ATP by Kinome scan method relative to control; assay type: protein-complex assay
[22] = target: Ephrin type-A receptor 2 (Homo sapiens) (UniProt P29317); test: Inhibition of EPHA2 (unknown origin) at 1000 nM in the presence of ATP by Kinome scan method relative to control
[23] = target: Dual specificity mitogen-activated protein kinase kinase 2 (Homo sapiens) (UniProt P36507); test: Inhibition of MAP2K2 (unknown origin) at 1000 nM in the presence of ATP by Kinome scan method relative to control
HCT-116 [24] = test: Induction of cell cycle arrest in human HCT-116 cells assessed as sub G0/G1 phase at 5 uM incubated for 6 hrs by flow cytometry analysis (Rvb=1.6%); assay type: functional
[25] = target: Cyclin-dependent kinase 5/CDK5 activator 1 (Homo sapiens) (UniProt Q00535+Q15078); test: Inhibition of CDK5/p35 (unknown origin) at 100 nM in the presence of ATP by Kinome scan method relative to control; assay type: protein-complex assay
HCT-116 [26] = test: Induction of apoptosis in human HCT-116 cells assessed as early apoptosis at 10 uM incubated for > 6 hrs by annexin V/PI staining based analysis (Rvb=3.29%); assay type: functional
[27] = target: Dual specificity protein kinase CLK1 (Homo sapiens) (UniProt P49759); test: Inhibition of CLK (unknown origin) in human HCT-116 cells assessed as induction in alternative splicing effect in MRPS10-GUCA1B level incubated for 6 hrs by RT-PCR analysis; assay type: cell-based; conditions: dose 0.2-5 µM
Procedure, shortened: (§1)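 Cells exposed to graded T3 concentrations for 6 h (chosen to avoid cytotoxicity), with a DMSO vehicle control. Total RNA was reverse-transcribed with oligo-dT primers. Targeted splice or conjoined-gene products were quantified by real-time qPCR or by targeted next-generation sequencing. Conjoined-gene isoform expression was normalized to a sequenced housekeeping gene.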

[28] = target: Dual specificity protein kinase CLK1 (Homo sapiens) (UniProt P49759); test: Inhibition of CLK (unknown origin) in human 184-hTERT cells assessed as induction in alternative splicing effect in RBM25-PSEN1 level incubated for 6 hrs by RT-PCR analysis; assay type: cell-based; conditions: dose 0.2-5 µM; procedure, shortened: as §1
[29] = target: Inhibitor of nuclear factor kappa-B kinase subunit beta (Homo sapiens) (UniProt O14920); test: Inhibition of IKBKB (unknown origin) at 100 nM in the presence of ATP by Kinome scan method relative to control
[30] = target: SRSF protein kinase 1 (Homo sapiens) (UniProt Q96SB4); test: Inhibition of SRPK1 (unknown origin) at 123 nM in the presence of ATP by Kinome scan method relative to control; conditions: time > 6.0 hrs
[31] = target: Serine/threonine-protein kinase mTOR (Homo sapiens) (UniProt P42345); test: Inhibition of FRAP1 (unknown origin) at 100 nM in the presence of ATP by Kinome scan method relative to control

Sequence of Dual specificity protein kinase CLK1 (Homo sapiens) (P49759 whole entry, looked up, canonical isoform): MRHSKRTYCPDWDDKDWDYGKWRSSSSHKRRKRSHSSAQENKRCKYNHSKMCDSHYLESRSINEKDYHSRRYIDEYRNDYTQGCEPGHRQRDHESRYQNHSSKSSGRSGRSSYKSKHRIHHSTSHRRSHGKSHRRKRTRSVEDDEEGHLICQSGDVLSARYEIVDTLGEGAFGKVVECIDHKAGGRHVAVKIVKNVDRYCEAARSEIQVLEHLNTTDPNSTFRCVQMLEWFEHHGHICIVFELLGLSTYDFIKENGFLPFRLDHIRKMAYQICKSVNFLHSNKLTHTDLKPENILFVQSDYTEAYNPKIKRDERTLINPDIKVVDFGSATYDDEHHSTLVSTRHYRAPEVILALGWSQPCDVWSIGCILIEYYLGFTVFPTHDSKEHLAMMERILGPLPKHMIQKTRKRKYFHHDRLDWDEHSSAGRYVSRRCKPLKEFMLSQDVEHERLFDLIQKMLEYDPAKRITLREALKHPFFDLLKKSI
Sequence of Mast/stem cell growth factor receptor Kit (Homo sapiens) (P10721 whole entry): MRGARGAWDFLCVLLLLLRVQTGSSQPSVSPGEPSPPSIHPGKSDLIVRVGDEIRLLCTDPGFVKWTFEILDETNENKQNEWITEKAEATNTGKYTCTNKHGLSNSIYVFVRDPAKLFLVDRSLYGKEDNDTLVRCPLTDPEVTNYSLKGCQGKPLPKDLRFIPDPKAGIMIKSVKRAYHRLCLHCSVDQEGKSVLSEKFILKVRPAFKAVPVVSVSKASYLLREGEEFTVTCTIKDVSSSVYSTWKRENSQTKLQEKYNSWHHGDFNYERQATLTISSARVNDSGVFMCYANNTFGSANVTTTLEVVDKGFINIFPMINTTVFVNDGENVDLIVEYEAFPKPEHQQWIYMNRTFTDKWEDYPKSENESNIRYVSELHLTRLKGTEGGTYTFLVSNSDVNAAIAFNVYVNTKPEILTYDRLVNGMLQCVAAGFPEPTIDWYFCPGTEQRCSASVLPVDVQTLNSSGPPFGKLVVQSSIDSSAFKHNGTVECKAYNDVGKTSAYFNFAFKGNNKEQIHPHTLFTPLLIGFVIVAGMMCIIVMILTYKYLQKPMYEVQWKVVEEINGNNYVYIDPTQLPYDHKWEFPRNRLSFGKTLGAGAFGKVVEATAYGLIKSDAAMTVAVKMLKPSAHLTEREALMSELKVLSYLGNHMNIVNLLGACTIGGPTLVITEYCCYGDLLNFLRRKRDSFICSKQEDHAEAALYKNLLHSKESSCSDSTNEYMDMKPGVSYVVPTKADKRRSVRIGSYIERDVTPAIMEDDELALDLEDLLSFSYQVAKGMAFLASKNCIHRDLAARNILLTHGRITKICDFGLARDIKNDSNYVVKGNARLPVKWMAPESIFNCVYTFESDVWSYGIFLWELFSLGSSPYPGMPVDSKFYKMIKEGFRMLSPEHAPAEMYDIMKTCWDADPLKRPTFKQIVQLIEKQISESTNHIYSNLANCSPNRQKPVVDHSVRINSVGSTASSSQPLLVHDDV
Sequence of Inhibitor of nuclear factor kappa-B kinase subunit beta (Homo sapiens) (O14920 whole entry): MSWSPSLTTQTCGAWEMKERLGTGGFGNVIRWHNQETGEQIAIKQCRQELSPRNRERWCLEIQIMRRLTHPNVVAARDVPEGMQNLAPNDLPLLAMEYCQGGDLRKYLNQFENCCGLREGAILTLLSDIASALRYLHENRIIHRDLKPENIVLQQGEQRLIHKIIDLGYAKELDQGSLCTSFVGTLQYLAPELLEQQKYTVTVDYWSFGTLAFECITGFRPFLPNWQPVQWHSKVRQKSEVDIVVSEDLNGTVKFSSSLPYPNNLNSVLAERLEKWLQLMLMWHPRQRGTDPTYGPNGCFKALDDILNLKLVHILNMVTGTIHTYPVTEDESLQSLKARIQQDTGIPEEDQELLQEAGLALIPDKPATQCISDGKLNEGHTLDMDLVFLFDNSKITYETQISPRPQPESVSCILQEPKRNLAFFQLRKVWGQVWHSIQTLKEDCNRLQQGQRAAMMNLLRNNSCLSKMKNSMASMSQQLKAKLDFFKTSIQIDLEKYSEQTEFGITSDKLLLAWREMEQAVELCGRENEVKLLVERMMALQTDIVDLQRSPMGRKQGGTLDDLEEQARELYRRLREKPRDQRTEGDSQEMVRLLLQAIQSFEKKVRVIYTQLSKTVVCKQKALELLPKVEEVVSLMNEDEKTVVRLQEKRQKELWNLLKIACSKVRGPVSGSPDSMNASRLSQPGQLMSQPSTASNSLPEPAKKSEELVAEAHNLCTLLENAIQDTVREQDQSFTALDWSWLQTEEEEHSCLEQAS
Sequence of Mitogen-activated protein kinase 8 (Homo sapiens) (P45983 whole entry): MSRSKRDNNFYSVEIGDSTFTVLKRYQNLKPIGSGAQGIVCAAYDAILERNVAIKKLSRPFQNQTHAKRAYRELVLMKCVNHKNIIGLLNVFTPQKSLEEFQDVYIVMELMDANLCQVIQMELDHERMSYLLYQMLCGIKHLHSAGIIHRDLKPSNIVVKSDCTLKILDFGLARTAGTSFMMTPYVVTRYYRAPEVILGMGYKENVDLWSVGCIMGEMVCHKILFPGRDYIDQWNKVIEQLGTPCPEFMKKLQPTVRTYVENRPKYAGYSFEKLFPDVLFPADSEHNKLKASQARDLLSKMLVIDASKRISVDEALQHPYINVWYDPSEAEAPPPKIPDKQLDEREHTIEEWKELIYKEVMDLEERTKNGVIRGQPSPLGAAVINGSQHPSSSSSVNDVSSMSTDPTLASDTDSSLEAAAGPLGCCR
Sequence of Cyclin-dependent kinase 5/CDK5 activator 1 (Homo sapiens) (Q00535 whole entry): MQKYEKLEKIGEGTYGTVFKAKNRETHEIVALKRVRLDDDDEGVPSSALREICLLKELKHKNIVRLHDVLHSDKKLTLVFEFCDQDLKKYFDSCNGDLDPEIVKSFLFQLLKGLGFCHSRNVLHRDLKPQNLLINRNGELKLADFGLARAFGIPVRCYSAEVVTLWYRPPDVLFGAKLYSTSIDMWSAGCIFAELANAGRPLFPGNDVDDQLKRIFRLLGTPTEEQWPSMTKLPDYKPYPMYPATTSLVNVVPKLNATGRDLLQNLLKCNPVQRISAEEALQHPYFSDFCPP
Sequence of Cyclin-dependent kinase 5/CDK5 activator 1 (Homo sapiens) (Q15078 99-307 partner limits assumed): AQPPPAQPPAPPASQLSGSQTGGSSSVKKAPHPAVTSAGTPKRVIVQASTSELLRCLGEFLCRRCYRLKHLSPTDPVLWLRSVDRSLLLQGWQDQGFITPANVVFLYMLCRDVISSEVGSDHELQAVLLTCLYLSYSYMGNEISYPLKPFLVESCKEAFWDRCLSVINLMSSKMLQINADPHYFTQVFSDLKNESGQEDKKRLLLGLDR
Sequence of Ephrin type-A receptor 5 (Homo sapiens) (P54756 whole entry): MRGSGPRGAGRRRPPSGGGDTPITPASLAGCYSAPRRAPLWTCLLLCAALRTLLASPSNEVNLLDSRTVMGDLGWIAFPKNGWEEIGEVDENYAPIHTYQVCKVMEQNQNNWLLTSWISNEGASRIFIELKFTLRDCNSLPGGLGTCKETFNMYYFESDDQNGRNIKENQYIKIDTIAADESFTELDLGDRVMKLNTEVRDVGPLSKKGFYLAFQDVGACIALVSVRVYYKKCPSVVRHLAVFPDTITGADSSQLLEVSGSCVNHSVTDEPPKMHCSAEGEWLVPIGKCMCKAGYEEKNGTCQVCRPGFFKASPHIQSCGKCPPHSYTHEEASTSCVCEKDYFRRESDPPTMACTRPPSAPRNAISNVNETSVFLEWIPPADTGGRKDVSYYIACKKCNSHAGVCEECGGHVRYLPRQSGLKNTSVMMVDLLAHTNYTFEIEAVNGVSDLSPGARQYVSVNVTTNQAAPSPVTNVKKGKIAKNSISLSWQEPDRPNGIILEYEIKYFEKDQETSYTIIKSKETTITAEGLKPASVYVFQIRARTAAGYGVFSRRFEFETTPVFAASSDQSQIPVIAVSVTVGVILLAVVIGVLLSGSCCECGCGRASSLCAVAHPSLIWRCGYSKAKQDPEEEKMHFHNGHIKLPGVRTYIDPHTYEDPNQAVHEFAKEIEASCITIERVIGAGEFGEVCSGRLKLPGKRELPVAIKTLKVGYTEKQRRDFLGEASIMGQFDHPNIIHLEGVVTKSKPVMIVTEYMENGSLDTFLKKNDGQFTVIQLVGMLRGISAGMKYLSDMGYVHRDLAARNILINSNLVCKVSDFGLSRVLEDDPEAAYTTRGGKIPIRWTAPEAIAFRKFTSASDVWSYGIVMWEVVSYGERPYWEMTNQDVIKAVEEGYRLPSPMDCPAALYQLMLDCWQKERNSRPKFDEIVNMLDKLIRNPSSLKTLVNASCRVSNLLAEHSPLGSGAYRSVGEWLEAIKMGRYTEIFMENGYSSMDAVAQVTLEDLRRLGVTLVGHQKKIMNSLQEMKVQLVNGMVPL
Sequence of Dual specificity mitogen-activated protein kinase kinase 2 (Homo sapiens) (P36507 whole entry): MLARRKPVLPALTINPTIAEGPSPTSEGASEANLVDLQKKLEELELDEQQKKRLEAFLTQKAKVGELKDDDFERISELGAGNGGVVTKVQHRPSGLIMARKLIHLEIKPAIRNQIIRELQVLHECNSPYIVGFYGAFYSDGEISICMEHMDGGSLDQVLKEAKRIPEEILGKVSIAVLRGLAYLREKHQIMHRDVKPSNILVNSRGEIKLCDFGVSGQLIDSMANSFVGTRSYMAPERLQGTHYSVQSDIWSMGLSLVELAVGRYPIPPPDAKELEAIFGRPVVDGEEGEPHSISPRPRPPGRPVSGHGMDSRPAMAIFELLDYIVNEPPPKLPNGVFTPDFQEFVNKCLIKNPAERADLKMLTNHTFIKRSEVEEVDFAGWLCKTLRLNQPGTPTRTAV
Sequence of Mitogen-activated protein kinase 14 (Homo sapiens) (Q16539 whole entry): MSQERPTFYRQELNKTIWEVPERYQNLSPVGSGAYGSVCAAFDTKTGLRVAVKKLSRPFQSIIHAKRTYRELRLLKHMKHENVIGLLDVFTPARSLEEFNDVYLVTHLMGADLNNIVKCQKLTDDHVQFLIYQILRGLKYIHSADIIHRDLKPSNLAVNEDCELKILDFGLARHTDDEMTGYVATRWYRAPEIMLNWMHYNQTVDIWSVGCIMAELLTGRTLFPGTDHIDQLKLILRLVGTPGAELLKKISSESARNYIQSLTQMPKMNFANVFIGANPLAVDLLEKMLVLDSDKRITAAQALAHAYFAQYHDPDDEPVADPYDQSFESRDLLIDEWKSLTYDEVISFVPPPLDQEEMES

CN1CCN(C(=O)C(C)(C)c2ccc(C(=O)Nc3cn4cc(-c5ccncc5)ccc4n3)cc2)CC1 [T3-CLK] showed an Activity (HCT-116 [1]) of 0.87%, an Activity (HCT-116 [2]) of 7.46% and an inhibition [3] of 11%. The inhibition [4] was 24%, the inhibition [5] was 5% and the inhibition [6] was 37%. The inhibition [7] was -2%, the inhibition [8] was “Active” and the inhibition [9] was 11%. The inhibition [10] was 0%, the Activity (HCT-116 [11]) was 4.32% and the inhibition [12] was 6%. It also gave an inhibition [13] of -5%, a GI (HCT-116 [14]) of 0.133 µM and a viability at 10 µM (HCT-116 [15]) of 87.3%. For the same compound, the inhibition [16] was -3%, the Activity (HCT-116 [17]) was 0.73% and the inhibition [18] was 24%. For the same compound, the Activity (HCT-116 [19]) was 37.4%, the inhibition [20] was -1% and the inhibition [21] was 8%. The inhibition [22] was -6%, the inhibition [23] was 14% and the Activity (HCT-116 [24]) was 2.2%. The inhibition [25] was 2%, the Activity (HCT-116 [26]) was 3.7% and the inhibition [27] was “Dose-Dependent Effect”. For the same compound, the inhibition [28] was “Dose-Dependent Effect”, the inhibition [29] was -6% and the inhibition [30] was -3%. The inhibition [31] was -6%.
